Measurements taken from ChEMBL document CHEMBL4825692, “Benzofuranyl-2-imidazoles as imidazoline I2 receptor ligands for Alzheimer's disease” (Eur J Med Chem, 2021).
Calls of active or inactive are those of the source. No cut-off for these calls is given here.

Assays:
Mus musculus [1] = assay: Antialzheimer activity in 5xFAD transgenic Alzheimer disease mouse model assessed as decrease in iNOS expression at 1 mg/kg/day by Western blot analysis
hERG (KCNH2) = hERG (KCNH2) (Homo sapiens, UniProt Q12809); assay: Inhibition of human ERG at 10 uM
Mus musculus [2] = assay: Antialzheimer activity in 5xFAD transgenic Alzheimer disease mouse model assessed as decrease in aldehyde dehydrogenase 2 expression at 1 mg/kg/day by Western blot analysis
[3] = Cmax in CD-1 mouse at 10 mg/kg, po measured after 24 hrs by HPLC/UV-VS analysis; assay type: ADME, organism-based; set-up: route oral, dose 10 mg/kg, time 24 hrs; settings: in vivo
Summary of the method: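 Male CD1 mice; plasma concentration of drug at 15 min to 24 h after a single oral 10 mg/kg dose, measured by HPLC with UV at 290 nm (calibration 0,025-5 μg/mL, peak area ratio). Non-compartmental analysis of mean concentration–time curves: AUC by trapezoidal rule, Cmax read directly from the mean curve.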

CAPAN-1 = assay: Cytotoxicity against human CAPAN-1 cells at 100 uM by real time IncuCyte proliferation assay; assay type: cell-based; settings: capan-1, 100 µM
Summary of the method: (§1)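 Adherent lines (LN-229, Capan-1, HCT-116, NCI-H460) seeded at 500–1500 cells/well and treated after overnight attachment. Suspension lines (HL-60, K-562, Z-138, DND-41) seeded at 2500–5500 cells/well directly with compound. Highest concentration 100 μM; proliferation tracked by real-time IncuCyte imaging over 72 h at 37 °C.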

[4] = Plasma protein binding in mouse assessed as unbound fraction; assay type: ADME, cell-free
[5] = Stability in human plasma assessed as compound remaining after1 hrs; assay type: ADME, cell-free; settings: read-out: Stabilty
Summary of the method: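 Pooled human plasma from healthy donors, sampled at 0, 1, 2 and 6 h, reported as percentage of parent remaining.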

[6] = Solubility of the compound in 1% DMSO solution; assay type: physicochemical
[7] = Displacement of [3H]2-BFI from imidazoline I2 receptor low affinity site in post-mortem human brain frontal cortex membrane two site model measured after 45 mins by liquid scintillation counting spectrometry
[8] = Displacement of [3H]2-BFI from imidazoline I2 receptor high affinity site in Swiss mouse brain cerebral cortex membrane measured after 45 mins by liquid scintillation counting spectrometry
Cytochrome P450 3A4 = Cytochrome P450 3A4 (Homo sapiens, UniProt P08684); assay: Inhibition of CYP3A4 (unknown origin) using as DBF as substrate at 10 uM; assay type: ADME
Summary of the method: (§2)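 Recombinant human CYP1A2, CYP2C9, CYP2C19, CYP2D6 and CYP3A4 (7-BFC or DBF as probe) were tested with probe substances and fluorescent detection, with test compound at 10 μM.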

Cytochrome P450 2C19 = Cytochrome P450 2C19 (Homo sapiens, UniProt P33261); assay: Inhibition of CYP2C19 (unknown origin) at 10 uM; assay type: ADME
Summary of the method: as §2

K562 = assay: Cytotoxicity against human K562 cells at 100 uM by real time IncuCyte proliferation assay; assay type: cell-based; settings: k562, 100 µM
Summary of the method: as §1

[9] = Plasma protein binding in human assessed as unbound fraction; assay type: ADME, cell-free

Sequence of hERG (KCNH2) (Q12809 whole entry): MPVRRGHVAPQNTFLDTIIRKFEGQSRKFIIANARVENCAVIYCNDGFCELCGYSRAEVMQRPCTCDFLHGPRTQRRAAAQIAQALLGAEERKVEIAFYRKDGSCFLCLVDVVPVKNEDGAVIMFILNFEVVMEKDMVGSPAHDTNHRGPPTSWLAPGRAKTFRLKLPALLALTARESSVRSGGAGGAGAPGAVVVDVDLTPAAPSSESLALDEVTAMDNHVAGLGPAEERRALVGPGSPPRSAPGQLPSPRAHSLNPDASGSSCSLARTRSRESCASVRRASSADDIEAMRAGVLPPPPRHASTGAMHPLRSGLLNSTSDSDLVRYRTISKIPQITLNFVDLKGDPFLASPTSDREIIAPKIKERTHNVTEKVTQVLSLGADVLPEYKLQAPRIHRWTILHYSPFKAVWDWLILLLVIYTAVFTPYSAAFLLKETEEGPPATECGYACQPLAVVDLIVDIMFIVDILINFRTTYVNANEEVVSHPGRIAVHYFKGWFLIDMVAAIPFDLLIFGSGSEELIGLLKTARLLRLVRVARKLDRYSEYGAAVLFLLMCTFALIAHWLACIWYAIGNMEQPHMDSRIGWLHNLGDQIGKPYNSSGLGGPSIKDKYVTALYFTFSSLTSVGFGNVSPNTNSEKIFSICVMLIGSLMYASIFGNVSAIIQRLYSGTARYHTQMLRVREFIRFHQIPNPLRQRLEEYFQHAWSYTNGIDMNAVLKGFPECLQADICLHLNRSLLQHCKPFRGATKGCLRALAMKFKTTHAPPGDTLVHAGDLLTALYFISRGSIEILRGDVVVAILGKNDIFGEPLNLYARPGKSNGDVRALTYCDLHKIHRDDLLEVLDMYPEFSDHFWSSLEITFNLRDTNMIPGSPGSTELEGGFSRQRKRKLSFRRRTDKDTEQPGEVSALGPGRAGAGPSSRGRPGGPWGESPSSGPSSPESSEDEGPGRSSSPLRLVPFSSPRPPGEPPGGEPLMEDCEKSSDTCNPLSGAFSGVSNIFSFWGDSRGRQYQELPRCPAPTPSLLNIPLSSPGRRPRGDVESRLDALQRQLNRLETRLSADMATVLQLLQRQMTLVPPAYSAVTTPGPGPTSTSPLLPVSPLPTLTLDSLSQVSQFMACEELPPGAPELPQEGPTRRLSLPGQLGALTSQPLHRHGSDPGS
Sequence of Cytochrome P450 3A4 (P08684 whole entry): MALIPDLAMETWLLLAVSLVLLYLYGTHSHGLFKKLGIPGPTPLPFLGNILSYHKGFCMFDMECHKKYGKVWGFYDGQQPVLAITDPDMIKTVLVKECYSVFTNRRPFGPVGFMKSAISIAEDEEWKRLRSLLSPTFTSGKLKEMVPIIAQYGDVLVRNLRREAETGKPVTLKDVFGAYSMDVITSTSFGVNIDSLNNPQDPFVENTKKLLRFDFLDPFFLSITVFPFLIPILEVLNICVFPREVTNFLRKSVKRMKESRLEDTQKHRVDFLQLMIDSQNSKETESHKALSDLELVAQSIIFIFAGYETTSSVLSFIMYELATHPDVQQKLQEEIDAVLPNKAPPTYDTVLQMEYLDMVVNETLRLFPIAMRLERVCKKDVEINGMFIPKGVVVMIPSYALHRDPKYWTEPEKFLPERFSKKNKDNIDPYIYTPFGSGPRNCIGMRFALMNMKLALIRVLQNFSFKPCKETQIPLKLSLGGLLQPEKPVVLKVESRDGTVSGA
Sequence of Cytochrome P450 2C19 (P33261 whole entry): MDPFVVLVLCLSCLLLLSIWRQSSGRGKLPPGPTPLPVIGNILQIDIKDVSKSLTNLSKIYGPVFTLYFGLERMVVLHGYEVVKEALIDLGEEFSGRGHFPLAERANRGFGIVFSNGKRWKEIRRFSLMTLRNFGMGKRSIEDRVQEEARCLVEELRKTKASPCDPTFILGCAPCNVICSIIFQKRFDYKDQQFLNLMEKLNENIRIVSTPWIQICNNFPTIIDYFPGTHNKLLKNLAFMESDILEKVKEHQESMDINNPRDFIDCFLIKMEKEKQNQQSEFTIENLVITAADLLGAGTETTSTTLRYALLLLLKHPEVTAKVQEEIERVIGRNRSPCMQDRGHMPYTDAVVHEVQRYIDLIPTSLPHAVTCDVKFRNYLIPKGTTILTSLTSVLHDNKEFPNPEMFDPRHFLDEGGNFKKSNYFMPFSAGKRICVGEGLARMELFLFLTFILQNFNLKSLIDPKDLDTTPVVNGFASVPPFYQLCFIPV

Cl.c1ccc2oc(-c3ncc[nH]3)cc2c1
Activity (Mus musculus [1]): Active | inhibition at 10 µM (hERG (KCNH2)): 4% | Activity (Mus musculus [2]): Active | Cmax [3]: 600 ng/mL | Activity (CAPAN-1): Non-Toxic | fraction unbound [4]: 0.16 | remaining at 1 h [5]: 83% | solubility [6]: 52.5 µM | pKi [7]: 6.02 | pKi [8]: 9.92 | inhibition (INH) (Cytochrome P450 3A4): Not Active | inhibition (INH) (Cytochrome P450 2C19): Not Active | Activity (K562): Non-Toxic | fraction unbound [9]: 0.071
